Consider two compounds from PMC8865112 (Journal of Enzyme Inhibition and Medicinal Chemistry, 2022).

Test [1] relates to A549/DDP. Description: CCK-8 cell growth and sensitisation to DDP. Type of test: cell-based, human. A digest of the protocol:
(§1)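 Exponential-phase cells were trypsinised, diluted to 5 × 10^7/l and plated, then cultured 24 h at 37 °C. Test compound was added where indicated (DMF <0.2%), and DDP (saline stock 5.0 mM) was added 1 h later. After 72 h at 37 °C, CCK-8 was applied for 2 h and A450 was read. Live cells were calculated as % of the no-DDP, no-inhibitor control. Done in triplicate.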

In test [2] the test system is SGC7901/DDP. Description: CCK-8 cell growth and sensitisation to DDP. It counts as cell-based, human. The method in brief: as §1
A further test concerns SK-OV-3/DDP. The test is described as follows: CCK-8 cell growth and sensitisation to DDP. Type of test: cell-based, human. Conditions: SK-OV-3/DDP cells versus SK-OV-3 cells. The method in brief: as §1
The test system of the next test is COC1/DDP. Description: CCK-8 cell growth and sensitisation to DDP. Type of test: cell-based, human. The method in brief:
as §1

For test [3], the system named is A549/DDP. Description: Apoptosis percentages. Type of test: cell-based, human. Conditions: DDP alone 2.0 μM, EDEA alone 1.0 and 2.0 μM.
The test system of test [4] is SGC7901/DDP. The test is described as follows: Apoptosis percentages. Type of test: cell-based, human. Conditions: DDP alone 2.0 μM, EDEA alone 1.0 and 2.0 μM.
Another test relates to drug-resistant cancers. Conditions: cited from earlier work.

As to `N.N.[Cl][Pt][Cl]` [DDP, cisplatin], the “IC50 value of DDP in resistant versus parental cells” value in the test on A549/DDP [1] is given as ~7 fold; in the test on SGC7901/DDP [2], ~3 fold; in the test on SK-OV-3/DDP, ~4 fold; with COC1/DDP it was ~4 fold. Moreover, the “effect of single agent on apoptosis percentages” value with A549/DDP [3] and in the test on SGC7901/DDP [4] was “did not greatly alter” in each case.
Consider `C=C(CC)C(=O)c1ccc(OCC(=O)O)c(Cl)c1Cl` [EAA, ethacrynic acid], for which the “level that sensitised drug-resistant cancers to DDP in vitro” value in the test with drug-resistant cancers is ~20 µM.
